Columns and labels:
Assay type in all cases: functional
Staphylococcus aureus [1] = assay: Antibacterial activity against linezolid-resistant Staphylococcus aureus 106-12591A isolate after 24 hrs by broth microdilution method
Summary of the method: (§1)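 Broth microdilution following NCCLS M7-A6 (2003), with inoculum at the recommended densities. Isolates were placed into panel wells with an autoinoculator and grown in cation-adjusted Mueller-Hinton broth at 35°C in ambient air for overnight to 24 h. Panels were read by eye, and the MIC was taken as no visible growth.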

Staphylococcus aureus [2] = assay: Antibacterial activity against methicillin-resistant Staphylococcus aureus ATCC 33591 after 24 hrs by broth microdilution method; details: ATCC 33591, 24 h; summary of the method: as §1
Staphylococcus aureus [3] = assay: Antibacterial activity against methicillin-resistant Staphylococcus aureus 78-13607A after 24 hrs by broth microdilution method; summary of the method: as §1
Staphylococcus aureus [4] = assay: Antibacterial activity against oxacillin-susceptible Staphylococcus aureus ATCC 29213 after 24 hrs by broth microdilution method; details: ATCC 29213, 24 h; summary of the method: as §1
Staphylococcus aureus [5] = assay: Antibacterial activity against oxacillin-resistant Staphylococcus aureus ATCC 33591 after 24 hrs by broth microdilution method; details: ATCC 33591, 24 h; summary of the method: as §1
[6] = tested on: Staphylococcus epidermidis; assay: Antibacterial activity against oxacillin-susceptible Staphylococcus epidermidis isolate 12-1788A isolate after 24 hrs by broth microdilution method
[7] = tested on: Staphylococcus haemolyticus; assay: Antibacterial activity against oxacillin-resistant Staphylococcus haemolyticus 107-1240C isolate after 24 hrs by broth microdilution method; summary of the method: as §1
Enterococcus faecalis [8] = assay: Antibacterial activity against ampicillin and vancomycin-susceptible Enterococcus faecalis ATCC 29212 after 24 hrs by broth microdilution method; details: ATCC 29212, 24 h; summary of the method: as §1
Enterococcus faecium [9] = assay: Antibacterial activity against ampicillin and vancomycin-resistant Enterococcus faecium 24-45A isolate after 24 hrs by broth microdilution method; summary of the method: as §1
Streptococcus pneumoniae [10] = assay: Antibacterial activity against penicillin-intermediate resistant Streptococcus pneumoniae ATCC 49619 after 24 hrs by broth microdilution method; details: ATCC 49619, 24 h; summary of the method: as §1
Streptococcus pneumoniae [11] = assay: Antibacterial activity against penicillin-resistant Streptococcus pneumoniae 33-50B isolate after 24 hrs by broth microdilution method; summary of the method: as §1
Corynebacterium jeikeium = assay: Antibacterial activity against Corynebacterium jeikeium 15-196A isolate after 24 hrs by broth microdilution method
Summary of the method: (§2)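 Broth microdilution following NCCLS M7-A6 (2003) inocula; isolates transferred aseptically into panel wells with an autoinoculator; cation-adjusted Mueller-Hinton broth; incubated overnight to 24 h at 35°C in ambient air; panels read by eye, MIC taken as lowest concentration with no visible growth.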

Bacillus cereus = assay: Antibacterial activity against Bacillus cereus 24-59A isolate after 24 hrs by broth microdilution method
Streptococcus pyogenes = assay: Antibacterial activity against erythromycin-resistant Streptococcus pyogenes 91-8747 isolate after 24 hrs by broth microdilution method; summary of the method: as §1
Streptococcus mitis = assay: Antibacterial activity against penicillin-resistant Streptococcus mitis 61-2900C isolate after 24 hrs by broth microdilution method; summary of the method: as §1
Pseudomonas aeruginosa = assay: Antibacterial activity against sPseudomonas aeruginosa ATCC 27853 after 24 hrs by broth microdilution method; details: ATCC 27853, 24 h; summary of the method: as §2
Escherichia coli = assay: Antibacterial activity against sEscherichia coli ATCC 25922 after 24 hrs by broth microdilution method; details: ATCC 25922, 24 h; summary of the method: as §2
Staphylococcus aureus [12] = assay: Antibacterial activity against mupirocin-resistant Staphylococcus aureus 4-90A isolate after 24 hrs by broth microdilution method; summary of the method: as §1
Staphylococcus aureus [13] = assay: Antibacterial activity against quinupristin/dalfopristin-resistant Staphylococcus aureus 300-12053A isolate after 24 hrs by broth microdilution method; summary of the method: as §1
Staphylococcus [14] = assay: Antibacterial activity against mupirocin-resistant coagulase negative Staphylococcus 63-18A isolate after 24 hrs by broth microdilution method; summary of the method: as §1
Staphylococcus [15] = assay: Antibacterial activity against quinupristin/dalfopristin-resistant coagulase negative Staphylococcus 90-10840A isolate after 24 hrs by broth microdilution method; summary of the method: as §1
Staphylococcus [16] = assay: Antibacterial activity against coagulase negative linezolid-resistant Staphylococcus 82-1645A isolate after 24 hrs by broth microdilution method; summary of the method: as §1
Enterococcus faecalis [17] = assay: Antibacterial activity against vancomycin-resistant Enterococcus faecalis 48-22D isolate with vanA phenotype after 24 hrs by broth microdilution method; summary of the method: as §1
Enterococcus faecalis [18] = assay: Antibacterial activity against vancomycin-resistant Enterococcus faecalis 82-876D with vanB phenotype isolate after 24 hrs by broth microdilution method; summary of the method: as §1
Enterococcus faecalis [19] = assay: Antibacterial activity against linezolid-resistant Enterococcus faecalis 15-5341 isolate after 24 hrs by broth microdilution method; summary of the method: as §1
Enterococcus faecalis [20] = assay: Antibacterial activity against gentamycin and streptomycin-resistant Enterococcus faecalis 39-11D isolate after 24 hrs by broth microdilution method; summary of the method: as §1
Enterococcus faecium [21] = assay: Antibacterial activity against vancomycin-resistant Enterococcus faecium 103-1232D isolate with vanB phenotype after 24 hrs by broth microdilution method; summary of the method: as §1
Enterococcus faecium [22] = assay: Antibacterial activity against vancomycin-resistant Enterococcus faecium 15-206A isolate with vanA phenotype after 24 hrs by broth microdilution method; summary of the method: as §1
Enterococcus faecium [23] = assay: Antibacterial activity against linezolid-resistant Enterococcus faecium 11-4103A isolate after 24 hrs by broth microdilution method; summary of the method: as §1
Enterococcus faecium [24] = assay: Antibacterial activity against quinupristin/dalfopristin-resistant Enterococcus faecium 65-1208A isolate after 24 hrs by broth microdilution method; summary of the method: as §1
Bacillus sp. [25] = assay: Antibacterial activity against tetracycline-resistant Bacillus sp. 107-1461D isolate after 24 hrs by broth microdilution method; details: Bacillus sp. (in: firmicutes); summary of the method: as §1
Bacillus sp. [26] = assay: Antibacterial activity against trimethoprim/sulfamethaxazole-resistant Bacillus sp. 67-1057A isolate after 24 hrs by broth microdilution method; details: Bacillus sp. (in: firmicutes); summary of the method: as §1
Bacillus sp. [27] = assay: Antibacterial activity against erythromycin-resistant Bacillus sp. 32-2406A isolate after 24 hrs by broth microdilution method; details: Bacillus sp. (in: firmicutes); summary of the method: as §1
Streptococcus pneumoniae [28] = assay: Antibacterial activity against multidrug resistant Streptococcus pneumoniae 68-2307B isolate after 24 hrs by broth microdilution method; summary of the method: as §1
Streptococcus pneumoniae [29] = assay: Antibacterial activity against erythromycin and clindamycin-resistant Streptococcus pneumoniae 4-38B isolate after 24 hrs by broth microdilution method; summary of the method: as §1
Streptococcus pneumoniae [30] = assay: Antibacterial activity against erythromycin-resistant and clindamycin-susceptible Streptococcus pneumoniae 35-405B isolate after 24 hrs by broth microdilution method; summary of the method: as §1
Corynebacterium sp. [31] = assay: Antibacterial activity against doxycyclin-resistant Corynebacterium sp. 105-1513C isolate after 24 hrs by broth microdilution method; summary of the method: as §1
Corynebacterium sp. [32] = assay: Antibacterial activity against streptomycin-resistant Corynebacterium sp. 61-5454A isolate after 24 hrs by broth microdilution method; summary of the method: as §1
Corynebacterium sp. [33] = assay: Antibacterial activity against rifampin-resistant Corynebacterium sp. 58-9161A isolate after 24 hrs by broth microdilution method; summary of the method: as §1
Streptococcus [34] = assay: Antibacterial activity against erythromycin and clindamycin-resistant beta-haemolytic sStreptococcus 91-526D isolate after 24 hrs by broth microdilution method; summary of the method: as §1
Streptococcus [35] = assay: Antibacterial activity against erythromycin-resistant and clindamycin-susceptible beta-haemolytic sStreptococcus 109-820D isolate after 24 hrs by broth microdilution method; summary of the method: as §1
Streptococcus [36] = assay: Antibacterial activity against levofloxacin-resistant beta-haemolytic sStreptococcus 19-756A isolate after 24 hrs by broth microdilution method; summary of the method: as §1
Streptococcus [37] = assay: Antibacterial activity against mupirocin-resistant viridans group sStreptococcus 32-2395A isolate after 24 hrs by broth microdilution method; summary of the method: as §1
Streptococcus [38] = assay: Antibacterial activity against levafloxacin-resistant viridans group Streptococcus 107-6380A isolate after 24 hrs by broth microdilution method; summary of the method: as §1
Streptococcus [39] = assay: Antibacterial activity against linezolid-resistant viridans group Streptococcus 27-2832A isolate after 24 hrs by broth microdilution method; summary of the method: as §1
Streptococcus [40] = assay: Antibacterial activity against multidrug-resistant viridans group Streptococcus 58-1602D isolate after 24 hrs by broth microdilution method; summary of the method: as §1
Streptococcus pneumoniae [41] = assay: Antibacterial activity against levofloxacin-resistant Streptococcus pneumoniae 2-2784A isolate after 24 hrs by broth microdilution method; summary of the method: as §1

Measured: MIC

CCCCCCCCCCCCO[C@@H]1O[C@@H](C)[C@H](O[C@@H]2O[C@@H](C)[C@H](OC(C)=O)[C@@H](O[C@@H]3O[C@@H](C)[C@H](OC(C)=O)[C@@H](O[C@@H]4O[C@@H](C)[C@H](OC(C)=O)[C@@H](O)[C@H]4O)[C@H]3OC(C)=O)[C@H]2O)[C@@H](O)[C@H]1O
32 µg/mL: [7] | Corynebacterium jeikeium
> 2 µg/mL: Staphylococcus aureus [12]
16 µg/mL: Corynebacterium sp. [31] | Corynebacterium sp. [32] | Corynebacterium sp. [33]
0.5 µg/mL: Staphylococcus aureus [2]
> 32 µg/mL: [6] | Pseudomonas aeruginosa | Escherichia coli | Staphylococcus [14] | Staphylococcus [15] | Staphylococcus [16]
4 µg/mL: Staphylococcus aureus [4] | Streptococcus pneumoniae [10] | Streptococcus pneumoniae [11] | Streptococcus pyogenes | Streptococcus mitis | Streptococcus pneumoniae [28] | Streptococcus pneumoniae [29] | Streptococcus pneumoniae [30] | Streptococcus [34] | Streptococcus [35] | Streptococcus [36] | Streptococcus [37] | Streptococcus [38] | Streptococcus [39] | Streptococcus [40]
1 µg/mL: Staphylococcus aureus [3]
not listed: Streptococcus pneumoniae [41]
2 µg/mL: all other assays above

CN[C@H](CC(C)C)C(=O)N[C@H]1C(=O)N[C@@H](CC(N)=O)C(=O)N[C@H]2C(=O)N[C@H]3C(=O)N[C@H](C(=O)N[C@H](C(=O)O)c4cc(O)cc(O)c4-c4cc3ccc4O)[C@H](O)c3ccc(c(Cl)c3)Oc3cc2cc(c3O[C@@H]2O[C@H](CO)[C@@H](O)[C@H](O)[C@H]2O[C@H]2C[C@](C)(N)[C@H](O)[C@H](C)O2)Oc2ccc(cc2Cl)[C@H]1O [VANCOMYCIN]
1 µg/mL: [7] | Enterococcus faecalis [8] | Streptococcus pneumoniae [10] | Streptococcus pneumoniae [11] | Corynebacterium jeikeium | Streptococcus pyogenes | Streptococcus mitis | Pseudomonas aeruginosa | Escherichia coli
not listed: Staphylococcus aureus [1] | Staphylococcus aureus [2] | Staphylococcus aureus [3] | Staphylococcus aureus [4] | Staphylococcus aureus [5] | [6] | Enterococcus faecium [9] | Bacillus cereus | Staphylococcus aureus [12] | Staphylococcus aureus [13] | Enterococcus faecium [21] | Enterococcus faecium [22] | Enterococcus faecium [23] | Enterococcus faecium [24] | Corynebacterium sp. [31] | Corynebacterium sp. [32] | Corynebacterium sp. [33]
0.5 µg/mL: all other assays above

CO[C@H]1/C=C/O[C@@]2(C)Oc3c(C)c(O)c4c(O)c(c(/C=N/N5CCN(C)CC5)c(O)c4c3C2=O)NC(=O)/C(C)=C\C=C\[C@H](C)[C@H](O)[C@@H](C)[C@@H](O)[C@@H](C)[C@H](OC(C)=O)[C@@H]1C [RIFAMPIN]
≤ 0.25 µg/mL: Staphylococcus aureus [2] | Staphylococcus aureus [3]
